Our source for the EC50 and IC50 values is ChEMBL document CHEMBL1127740, “The discovery of capsazepine, the first competitive antagonist of the sensory neuron excitants capsaicin and resiniferatoxin” (J Med Chem, 1994).

For test [1], the species on record is Rattus norvegicus. The experiment in a line: In vitro agonist activity against [Ca2+] uptake in neonatal rat cultured spinal sensory neurons. The class given is functional. The procedure, abridged: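 Neonatal rat dorsal root ganglia were dissociated with collagenase then trypsin and cultured with 10% horse serum, 1 μg/mL NGF and 48 h of 10^-4 M cytosine arabinoside. Assays used 3–7-day cultures washed in Ca-free HEPES-buffered BSS (pH 7.4). Compound with 10 μCi/mL 45Ca2+ and 1% DMSO was applied for 10 min at room temperature; SDS extract was scintillation counted. Medium-only background; EC50 from ≥6 replicates/concentration.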

Test [2] is filed under the species Rattus norvegicus. The experiment in a line: In vitro antagonist activity against [Ca2+] uptake in neonatal rat cultured spinal sensory neurons. Format: functional. The procedure, abridged:
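Cultured neonatal rat DRG neurons (3–7 days old, non-neuronal cells removed with cytosine arabinoside) were washed in Ca-free HEPES BSS, pH 7.4. 45Ca2+ uptake stimulated by a fixed 0.5 μM agent was measured with test compound in 1% DMSO over 10 min at room temperature. Cells were lysed with SDS and scintillation counted. IC50 is 50% reduction of the evoked response, from ≥6 replicates/concentration.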

Structures are written as SMILES.

What is called EC50 is the concentration giving half of the maximal effect. Consider `COc1cc(C/N=C(\S)NCCc2ccc(Cl)cc2)ccc1O`, for which the response in test [1] was half-maximal at 60 nM (EC50).

For the compound `Oc1ccc(CNC(=S)NCCc2ccc(Cl)cc2)cc1O`, in test [1], the EC50 turned out to be 100 nM.

`CCCCCCCC/N=C(\S)N1CCc2cc(O)c(O)cc2C1` registered an EC50 in test [1] of 740 nM.

A word on the IC50: it is the concentration that gives 50% inhibition. As to `Oc1ccc2c(c1O)CCN(C(=S)NCCc1ccc(Cl)cc1)C2`, the EC50 in test [1] is greater than 100000 nM. For the same compound, it took 440 nM to reach half-maximal inhibition in test [2] (IC50).

`COc1cc2c(cc1O)CN(/C(S)=N/CCc1ccc(Cl)cc1)CC2` returned an EC50 in test [1] of 1230 nM. This lies in the single-digit micromolar range.

`COc1cc2c(cc1O)CN(/C(S)=N/CCc1ccc(Cl)cc1)C2`: the EC50 in test [1] was greater than 100000 nM. The compound further yielded an IC50 in test [2] greater than 100000 nM.

Compound `COc1cc2c(cc1O)CCN(/C(S)=N/CCc1ccc(Cl)cc1)C2` had an EC50 in test [1] of 1090 nM. The same compound had an IC50 in test [2] of 1230 nM.

In turn, `CCCCCCCC/N=C(\S)NCc1ccc(O)c(OC)c1` came in with an EC50 in test [1] of 60 nM. That is a double-digit nanomolar value.

In the case of `Oc1cc2c(cc1O)CN(C(=S)NCCc1ccc(Cl)cc1)CCC2` [CAPSAZEPINE], the EC50 in test [1] is greater than 100000 nM. Also, 420 nM corresponded to half-maximal inhibition in test [2] (IC50).

Take `COc1cc2c(cc1OC)CN(/C(S)=N/CCc1ccc(Cl)cc1)CCC2`: the EC50 in test [1] is greater than 100000 nM. This compound returned an IC50 in test [2] of 6990 nM.

As to `Oc1cc2c(cc1O)CN(C(=S)NCCc1ccc(Cl)cc1)C2`, the EC50 in test [1] was 550 nM.

On to `CCCCCCCC/N=C(\S)N1CCc2c(ccc(O)c2O)C1`, for which, in test [1], the EC50 is greater than 100000 nM. In test [2], this compound registered an IC50 of 3480 nM.

`Oc1cc2c(cc1O)CN(C(=S)NCCc1ccc(Cl)cc1)CC2` yielded an EC50 in test [1] of 290 nM.
